Measurements gathered from unrelated publications.
Each line is one published result; the experiments were not run side by side.
Organism: Mycolicibacterium smegmatis
Observed: microbial growth

SMILES | assay | system | setting | MIC
CC[C@H]1OC(=O)[C@H](C)[C@@H](O[C@H]2C[C@@](C)(OC)[C@@H](O)[C@H](C)O2)[C@H](C)[C@@H](O[C@@H]2O[C@H](C)C[C@H](N(C)C)[C@H]2O)[C@](C)(OC)C[C@@H](C)C(=O)[C@H](C)[C@@H](O)[C@]1(C)O | resazurin | MC^2155 | 24 h | 0.36 µg/mL
COc1ccc(-c2c[nH]c(N)n2)cc1 |  | ATCC700084 MC^2155 | 48 h | 200 µM
CC(=O)O[C@H]1C[C@@]2(C)[C@@H](C[C@@H](O)[C@H]3[C@@]4(C)CC[C@@H](O)[C@@H](C)[C@@H]4CC[C@@]32C)/C1=C(\CCC=C(C)C)C(=O)O | resazurin | MC^2155 | 24 h | 50 µg/mL
CCOc1ccc(-c2c[nH]c(N)n2)cc1 |  | ATCC700084 MC^2155 | 48 h | 200 µM
NC[C@H]1O[C@H](O[C@H]2[C@H](O)[C@@H](O[C@H]3O[C@H](CO)[C@@H](O)[C@H](N)[C@H]3O)[C@H](N)C[C@@H]2N)[C@H](N)C[C@@H]1O | broth dilution |  | 72 h | 1 µg/mL
CO[C@H]1/C=C/O[C@@]2(C)Oc3c(C)c(O)c4c(O)c(c(/C=N/N5CCN(C)CC5)c(O)c4c3C2=O)NC(=O)/C(C)=C\C=C\[C@H](C)[C@H](O)[C@@H](C)[C@@H](O)[C@@H](C)[C@H](OC(C)=O)[C@@H]1C | broth dilution | ATCC700084 MC^2155 |  | 8 µg/mL
C[C@@H](O)[C@H]1C(=O)N2C(C(=O)O)=C(SCCN=CN)C[C@H]12 | resazurin | MC^2155 | 24 h | 2.3 µg/mL
C/C(=N\NC(=N)N)c1ccc(-c2ccc(/C(C)=N/Nc3ccccc3Cl)cc2)cc1.Cl |  | MC2155 |  | 213 µg/mL
CC[C@@H](CO)NCCN[C@@H](CC)CO | resazurin | MC^2155 | 24 h | 0.78 µg/mL
CCN[C@@H]1C[C@H](N)[C@@H](O[C@H]2OC(CN)=CC[C@H]2N)[C@H](O)[C@H]1O[C@H]1OC[C@](C)(O)[C@H](NC)[C@H]1O | broth dilution |  | 72 h | 2 µg/mL
Cc1ccc(Nc2nc(-c3cc(C(=O)Nc4ccc(O)cc4)no3)cs2)cc1 |  | MC2155 |  | > 64 µg/mL
CCCCCC[C@H](CN1CCC(COc2cccc(C(=NOC)c3ccc(Cl)cc3)c2)CC1)OC(N)=O | agar dilution |  |  | 6.5 µg/mL
CCCOc1ccc(-c2c[nH]c(N)n2)cc1 |  | ATCC700084 MC^2155 | 48 h | 100 µM
Cc1ccc(Nc2nc(-c3cc(C(=O)Nc4ccccc4)no3)cs2)cc1 |  | MC2155 |  | > 64 µg/mL
CO/N=C(\C(=O)N[C@@H]1C(=O)N2C(C(=O)O)=C(COC(C)=O)CS[C@H]12)c1csc(N)n1 | resazurin | MC^2155 | 24 h | 75 µg/mL
CCOCCOc1ccc(-c2c[nH]c(N)n2)cc1 |  | ATCC700084 MC^2155 | 48 h | > 200 µM
Cc1ccc(Nc2nc(-c3cc(C(=O)Nc4ccccn4)no3)cs2)cc1 |  | MC2155 |  | > 64 µg/mL
